According to ChEMBL document CHEMBL4024799, “Synthesis and Biological Characterization of Aryl Uracil Inhibitors of Hepatitis C Virus NS5B Polymerase: Discovery of ABT-072, a trans-Stilbene Analog with Good Oral Bioavailability” (J Med Chem, 2018):
Converted amounts (≈) assume the structure as drawn.

Columns and labels:
[1] = Plasma clearance in Sprague-Dawley rat at 5 mg/kg, iv; format: ADME, organism-based
Procedure, shortened: (§1)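 Sprague-Dawley rats, n = 3 per experiment; solution in DMSO:PEG400 (1:9, v/v) given IV or oral; 5 mg/kg for both routes, and 30 mg/kg oral; plasma t1/2, Vss, clearance, Cmax, AUC and F% determined.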

Hepatitis C virus [2] = assay: Antiviral activity against HCV genotype 1b Con1 infected in human HuH7 cells harboring HCV subgenomic bicistronic replicon after 3 days by luciferase reporter gene assay; format: functional, cell-based, Hepacivirus hominis; settings: genotype 1b Con1, Huh-7, 72 h
Procedure, shortened: (§2)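 Subgenomic genotype 1a (H77) or 1b (Con1) replicons carrying firefly luciferase, transfected into Huh-7 cells. Replication inhibition was read as luciferase level in cell lysate on a luminometer and reported as EC50. Runs were done without human plasma or with 40% human plasma added, to assess inhibitor–protein binding.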

Hepatitis C virus [3] = assay: Antiviral activity against HCV genotype 1a H77 infected in human HuH7 cells harboring HCV subgenomic bicistronic replicon after 3 days by luciferase reporter gene assay; format: functional, cell-based, Hepacivirus hominis; settings: genotype 1a H77, Huh-7, 72 h; procedure, shortened: as §2
[4] = Half life in Sprague-Dawley rat at 5 mg/kg, po; format: ADME, organism-based; settings: in vivo; procedure, shortened: as §1
Hepatitis C virus [5] = assay: Antiviral activity against HCV genotype 1b Con1 infected in human HuH7 cells harboring HCV subgenomic bicistronic replicon after 3 days in presence of 40% human plasma by luciferase reporter gene assay; format: functional, cell-based, Hepacivirus hominis; settings: genotype 1b Con1, Huh-7, 72 h; procedure, shortened: as §2
[6] = AUC in Sprague-Dawley rat at 5 mg/kg, po; format: ADME, organism-based; settings: in vivo; procedure, shortened: as §1
[7] = Oral bioavailability in Sprague-Dawley rat at 5 mg/kg; format: ADME, organism-based; settings: in vivo; procedure, shortened: as §1
[8] = Aqueous solubility of the compound at pH 7.2; format: physicochemical; settings: buffer
[9] = Passive permeability of the compound by PAMPA; format: physicochemical; settings: read-out: permeability
[10] = Stability in rat liver microsomes assessed as parent compound remaining after 30 mins; format: ADME, microsome; settings: read-out: Stability
Procedure, shortened: (§3)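 Compound incubated 30 min with human or rat liver microsomes; percent of parent compound remaining reported.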

[11] = Inhibition of HCV genotype 1b BK NS5B RNA dependent RNA polymerase assessed as reduction in [3H]UTP incorporation in to RNA preincubated for 15 mins followed by [3H]UTP addition measured after 3 hrs by microbeta scintillation counting method; design: species or system Hepatitis C virus (isolate BK)
Procedure, shortened: (§4)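 NS5B polymerase from genotype 1a (H77) or 1b (BK); formation of RNA product measured as 3H-UTP incorporation by scintillation counting; IC50 calculated with a standard IC50 equation.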

[12] = Stability in human liver microsomes assessed as parent compound remaining after 30 mins; format: ADME, microsome; settings: read-out: Stability; procedure, shortened: as §3
[13] = Inhibition of HCV genotype 1a H77 NS5B RNA dependent RNA polymerase assessed as reduction in [3H]UTP incorporation in to RNA preincubated for 15 mins followed by [3H]UTP addition measured after 3 hrs by microbeta scintillation counting method; design: species or system Hepatitis C virus (isolate H77); procedure, shortened: as §4
[14] = Cmax in Sprague-Dawley rat at 5 mg/kg, po; format: ADME, organism-based; design: dose 5 mg/kg, route oral; settings: in vivo; procedure, shortened: as §1
Rattus norvegicus = assay: Time at which plasma concentration stays above HCV genotype 1b Con1 replicon EC50 in Sprague-Dawley rat at 5 mg/kg, po
[15] = Plasma concentration in Sprague-Dawley rat at 5 mg/kg, po up to 8 hrs; format: ADME, organism-based; procedure, shortened: as §1
[16] = Ratio of plasma concentration in Sprague-Dawley rat at 5 mg/kg, po to EC50 for HCV genotype 1b Con1 infected in human HuH7 cells harboring HCV subgenomic bicistronic replicon
Hepatitis C virus [17] = assay: Antiviral activity against HCV genotype 1a H77 infected in human HuH7 cells harboring HCV subgenomic bicistronic replicon after 3 days in presence of 40% human plasma by luciferase reporter gene assay; format: functional, cell-based, Hepacivirus hominis; settings: genotype 1a H77, Huh-7, 72 h; procedure, shortened: as §2

Row | Structure (SMILES) | clearance [1] | EC50 (Hepatitis C virus [2]) | EC50 (Hepatitis C virus [3]) | half-life [4] | EC50 (Hepatitis C virus [5]) | AUC [6] | bioavailability [7] | solubility ([8]; read-out: solubility) | Papp [9] | remaining at 0.5 h [10] | IC50 [11] | remaining at 0.5 h [12] | IC50 [13] | Cmax [14] | Time (Rattus norvegicus) | concentration at 8 h [15] | Ratio [16] | EC50 (Hepatitis C virus [17]) | solubility [8]
1 | COc1c(/C=C/c2ccc(NS(C)(=O)=O)c(F)c2)cc(-n2ccc(=O)[nH]c2=O)cc1C(C)(C)C | 6.33 mL/min/kg | 0.0021 µM | 0.0138 µM | 3.7 h | 0.0053 µM | 10400 ng·h/mL | 76% | 15.5 µM (≈ 7.56 µg/mL) | – | – | – | – | – | – | – | – | – | – | –
2 | COc1c(NC(=O)c2ccc(NS(C)(=O)=O)cc2)cc(N2CCC(=O)NC2=O)cc1C(C)(C)C | – | 0.029 µM | – | – | 0.021 µM | – | – | 32.8 µM (≈ 16 µg/mL) | 0.22 ×10⁻⁶ cm/s | > 85% | 0.046 µM | > 85% | 0.0088 µM | – | – | – | – | – | –
3 | COc1c(CCc2ccc(NS(C)(=O)=O)cc2)cc(N2CCC(=O)NC2=O)cc1C(C)(C)C | – | 0.0391 µM | – | – | 0.0913 µM | – | – | 18.8 µM (≈ 8.9 µg/mL) | 4.06 ×10⁻⁶ cm/s | 1.6% | 0.0403 µM | 2.5% | 0.0265 µM | – | – | – | – | – | –
4 | COc1c(C(=O)Nc2ccc(NS(C)(=O)=O)cc2)cc(N2CCC(=O)NC2=O)cc1C(C)(C)C | 25 mL/min/kg | 0.019 µM | – | – | 0.022 µM | 50 ng·h/mL | – | < 1.5 µM | 0.25 ×10⁻⁶ cm/s | > 85% | 0.0217 µM | > 85% | 0.0108 µM | – | – | – | – | – | –
5 | COc1c(COc2ccc(NS(C)(=O)=O)cc2)cc(N2CCC(=O)NC2=O)cc1C(C)(C)C | – | 0.053 µM | – | – | 0.321 µM | – | – | 3 µM (≈ 1.43 µg/mL) | 7.47 ×10⁻⁶ cm/s | 80% | 0.167 µM | > 85% | 0.1 µM | – | – | – | – | – | –
6 | COc1c(C(=O)N(C)c2ccc(NS(C)(=O)=O)cc2)cc(N2CCC(=O)NC2=O)cc1C(C)(C)C | – | 1.55 µM | – | – | – | – | – | > 50 µM | 0.25 ×10⁻⁶ cm/s | 83% | 0.273 µM | 64% | 0.14 µM | – | – | – | – | – | –
7 | COc1c(C2CC2c2ccc(NS(C)(=O)=O)cc2)cc(N2CCC(=O)NC2=O)cc1C(C)(C)C (stereo unspecified) | – | 0.056 µM | – | – | 0.431 µM | – | – | 18.8 µM (≈ 9.13 µg/mL) | 2.8 ×10⁻⁶ cm/s | 32.3% | 0.514 µM | 26.5% | 0.267 µM | – | – | – | – | – | –
8 | COc1c(C#Cc2ccc(NS(C)(=O)=O)cc2)cc(N2CCC(=O)NC2=O)cc1C(C)(C)C | 31.7 mL/min/kg | 0.0039 µM | – | 3 h | 0.0298 µM | 350 ng·h/mL | 14% | 2.3 µM (≈ 1.08 µg/mL) | 0.83 ×10⁻⁶ cm/s | 50% | 0.003 µM | 35.8% | 0.0011 µM | 60 ng/mL | – | – | – | – | –
9 | COc1c(/C=C(\C)c2ccc([N+](=O)[O-])cc2)cc(N2CCC(=O)NC2=O)cc1C(C)(C)C | – | 0.0124 µM | – | – | 0.0828 µM | – | – | < 2 µM | 0.58 ×10⁻⁶ cm/s | 36.5% | 0.0167 µM | 18.5% | 0.0049 µM | – | – | – | – | – | –
10 | COc1c(/C=C/c2ccc(NS(C)(=O)=O)cc2)cc(-n2cc(F)c(=O)[nH]c2=O)cc1C(C)(C)C | 14.2 mL/min/kg | 0.0096 µM | 0.089 µM | 3.7 h | 0.0594 µM | 3120 ng·h/mL | 52% | 15.5 µM (≈ 7.56 µg/mL) | – | – | – | – | – | – | – | – | – | – | –
11 | COc1c(CNc2ccc(NS(C)(=O)=O)cc2)cc(N2CCC(=O)NC2=O)cc1C(C)(C)C | – | 0.522 µM | – | – | – | – | – | 90.8 µM (≈ 43.1 µg/mL) | 0.41 ×10⁻⁶ cm/s | 58% | 0.27 µM | 67% | 0.08 µM | – | – | – | – | – | –
12 | COc1c(/C=C/c2ccc(NS(C)(=O)=O)cc2)cc(N2CCC(=O)NC2=O)cc1C(C)(C)C | 10.7 mL/min/kg | 0.0011 µM | 0.0031 µM | 2.3 h | 0.0031 µM | 1520 ng·h/mL | 18% | – | 0.92 ×10⁻⁶ cm/s | 33.5% | 0.0007 µM | 48.1% | 0.0003 µM | 260 ng/mL | 8 h | > 200 nM | >60 | 0.05 µM | 10.3 µM (≈ 4.86 µg/mL)
